From PubChem BioAssay
EBNA-1 inh: EBNA-1 DNA-binding inhibitors, primary screen, biochemical, fluorescence polarization; inhibition, % at 14.8 µM; 0.34% of 300,000 active; AID 1950, 2009; in the data active means inhibition above about 28%
HCV core dimer: inhibitors of HCV core protein dimerization, primary screen, biochemical, TR-FRET, high-throughput; 0.33% of 300,000 active; AID 1899, 2009; TR-FRET GST/Flag-core106 dimerization, 1536-well; inhibition, % at 5 µM;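 active means inhibition above the mean of all tested compounds plus 3 SD, set per screening campaign, cut at about 45% in these data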
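test system = GST/Flag-tagged HCV core106 proteins | probe or stimulus = Eu donor and XL665 acceptor anti-tag antibodies | times = compound-protein-antibody incubation 4 h at 22.5 °C | signal = TR-FRET, excitation 340 nm, emission 617 and 671 nm | measure = percent inhibition of core106 dimerization signal | controls = wells lacking GST-core106 and wells with excess unlabelled core106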
PP1 inh: PP1-alpha phosphatase inhibitors, primary screen, counter-screen for PP5 inhibitor project, biochemical, fluorescence, OMFP substrate, single point; Serine/threonine-protein phosphatase PP1-alpha catalytic subunit (Homo sapiens), P62136; inhibition, % at 6.7 µM; AID 2235, 2010; 0.9% of 320,000 active; purified PP1alpha;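 active means inhibition above the mean inhibition of all tested compounds plus 3 SD, computed separately for each screening campaign, cut at about 15% in these data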
Target sequence (P62136 whole entry, looked up): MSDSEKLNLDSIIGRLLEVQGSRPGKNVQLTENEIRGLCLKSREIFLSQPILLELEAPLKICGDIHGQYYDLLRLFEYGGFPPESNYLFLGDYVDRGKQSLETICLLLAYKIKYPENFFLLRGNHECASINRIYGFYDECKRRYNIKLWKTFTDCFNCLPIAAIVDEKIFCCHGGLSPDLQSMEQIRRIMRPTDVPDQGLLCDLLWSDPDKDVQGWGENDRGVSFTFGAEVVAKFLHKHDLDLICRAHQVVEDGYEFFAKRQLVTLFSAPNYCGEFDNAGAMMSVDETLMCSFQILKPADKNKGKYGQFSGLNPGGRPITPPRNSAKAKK
HCV NS3 hel inh: inhibitors of HCV NS3 helicase, primary screen, biochemical, Cy5 molecular beacon fluorescence. Hepatitis C virus NS3 helicase. NS3 helicase DNA unwinding. inhibition, % at 10.9 µM. 0.56% of 290,000 active;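 active means inhibition above the mean of all tested compounds plus 3 SD, set per campaign, cut at about 35% in these data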;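 further: 0% = DMSO wells and 100% = thioflavine S control wells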
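Test system: hepatitis C virus NS3 helicase domain fragment enzyme. Also added: annealed dual-labelled DNA beacon duplex, ATP-started. Timing: 60 min unwinding reaction at 25 °C after ATP addition. Technique: Cy5 fluorescence. Measure: % inhibition of unwinding.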
ZTA counter: blocks Epstein-Barr virus ZTA, an EBNA-1 counter-screen | P03206 | ZTA-DNA binding, fluorescence polarization | inhibition, % at 11 µM | 0.15% of 320,000 active | AID 2234; in the data active means inhibition above about 33%
Target sequence (P03206 whole entry, looked up): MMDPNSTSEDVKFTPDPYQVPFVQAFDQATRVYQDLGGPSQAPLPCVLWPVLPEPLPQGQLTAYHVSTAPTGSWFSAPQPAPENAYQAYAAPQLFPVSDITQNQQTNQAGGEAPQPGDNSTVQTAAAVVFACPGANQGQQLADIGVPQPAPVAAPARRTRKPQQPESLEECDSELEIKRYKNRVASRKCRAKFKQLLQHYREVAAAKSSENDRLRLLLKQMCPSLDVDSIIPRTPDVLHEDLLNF
Starred values were filed as active, the others as inactive. An excerpt weighted towards active compounds, which were near 1.9% of everything screened.

How did O=C(COc1ccc(F)cc1Cl)Nc1ccc(S(=O)(=O)Nc2nccs2)cc1 do in these assays?
EBNA-1 inh: -3.1; HCV core dimer: 9.2; PP1 inh: -1.5; ZTA counter: -4.1

How did Cc1cc(C(=O)CSc2nnc(-c3ccccc3)n2Cc2ccc3c(c2)OCO3)c(C)n1C do in these assays?
EBNA-1 inh: 8.0; HCV core dimer: 3.0; PP1 inh: 3.9; HCV NS3 hel inh: 9.8; ZTA counter: 12.7

How did Cc1ccc(C(=O)N[C@H](C(=O)OCc2cc(=O)n3c(n2)sc2ccccc23)C(C)C)cc1 do in these assays?
EBNA-1 inh: 19.4; HCV core dimer: 38.8; PP1 inh: 0.6; HCV NS3 hel inh: 5.2; ZTA counter: 16.9

Results for Cc1ccc(-n2cccc2/C=C2/C(=N)N3C(=NC2=O)SN=C3S(C)(=O)=O)cc1 ?
EBNA-1 inh: -2.3; HCV core dimer: 57.2*; PP1 inh: 2.0; HCV NS3 hel inh: 25.1; ZTA counter: 2.2

Results for CCC1=NN(C(=O)c2ccc(Cl)cc2)C(O)(c2ccccc2)C1 (stereo not given) ?
EBNA-1 inh: -8.0; HCV core dimer: 0.6; PP1 inh: -1.7; HCV NS3 hel inh: -4.0; ZTA counter: -7.1

How did O=C(CNS(=O)(=O)c1cccc(Cl)c1)Nc1ccc(-c2nc3ccccc3s2)cc1 do in these assays?
EBNA-1 inh: 54.7*; HCV core dimer: 5.2; PP1 inh: 1.3; HCV NS3 hel inh: 3.6; ZTA counter: 14.4

Results for Cc1ccc(-c2ccc(S(=O)(=O)Nc3cccnc3)cc2)cc1 ?
EBNA-1 inh: 9.7; HCV core dimer: -3.8; PP1 inh: 16.2*; HCV NS3 hel inh: -3.1; ZTA counter: -6.5

What do the screens show for `Cc1cc(C)c2nc(-c3ccccn3)cc(C(=O)N3CCCC3)c2c1`?
EBNA-1 inh: 0.5; HCV core dimer: 47.9*; PP1 inh: 0.7; HCV NS3 hel inh: 22.5; ZTA counter: -9.6

How did Nc1cc(OC(=O)c2cccs2)nn1S(=O)(=O)c1ccccc1 do in these assays?
EBNA-1 inh: 12.9; HCV core dimer: 7.6; PP1 inh: 15.5*; HCV NS3 hel inh: -8.5; ZTA counter: 2.5

What do the screens show for `C#CCOCCOCCOCCNc1nc(N2CCN(C(=O)CCCCCCCCCCNC(=O)[C@H]([C@@H](C)CC)n3cc(CCCCN=C(N)N)nn3)CC2)nc(N2CCN(C(=O)CCCCCCCCCCNC(=O)[C@H]([C@@H](C)CC)n3cc(CCCCN=C(N)N)nn3)CC2)n1`?
EBNA-1 inh: -1.9; HCV core dimer: 15.6; PP1 inh: 73.5*; ZTA counter: 147.3*

Results for CC(C)CN(C(=O)COC(=O)c1cc2c(s1)CCC2)C1CCS(=O)(=O)C1 (stereo not given) ?
EBNA-1 inh: 7.9; HCV core dimer: 87.6*; PP1 inh: 3.0; HCV NS3 hel inh: 27.5; ZTA counter: 2.3

What do the screens show for `O=C(COC(=O)Cc1ccccc1[N+](=O)[O-])NCc1ccccc1Cl`?
EBNA-1 inh: -0.1; HCV core dimer: 1.1; PP1 inh: -6.7; HCV NS3 hel inh: 13.7; ZTA counter: -2.9

How did CCc1nnc(NC(=O)c2ccc(Cl)c(S(=O)(=O)N3CCc4ccccc43)c2)s1 do in these assays?
EBNA-1 inh: -10.0; HCV core dimer: 51.3*; PP1 inh: 13.6; HCV NS3 hel inh: -0.6; ZTA counter: -7.8

Results for COc1ccc(Nc2nc3ccccc3n3nnnc23)cc1 ?
EBNA-1 inh: 5.2; HCV core dimer: 2.5; PP1 inh: 1.0; HCV NS3 hel inh: 1.6; ZTA counter: -1.5

Results for CC1CCN(S(=O)(=O)c2ccc(C(=O)Nc3nnc(-c4ccccn4)o3)cc2)CC1 ?
EBNA-1 inh: 9.3; HCV core dimer: 2.8; PP1 inh: 16.8*; HCV NS3 hel inh: 7.9; ZTA counter: -14.6

What do the screens show for `CCOc1cccc(C(=O)N2CCCCC2c2cccnc2)c1` (stereo not given)?
EBNA-1 inh: -0.8; HCV core dimer: -3.1; PP1 inh: 16.0*; HCV NS3 hel inh: -11.9; ZTA counter: -10.5

Results for Cc1ccc(/C=C2\SC(=S)N(CC3CCCO3)C2=O)o1 (stereo not given) ?
EBNA-1 inh: -3.5; HCV core dimer: -3.6; PP1 inh: 2.6; HCV NS3 hel inh: 23.3; ZTA counter: -13.6

What do the screens show for `COC/C=C/C1=CC2=CC(=O)C(C)(OC(=O)c3ccco3)C(=O)C2=CO1` (stereo not given)?
EBNA-1 inh: 13.2; HCV core dimer: 50.8*; PP1 inh: 1.6; ZTA counter: 29.3

How did Cc1c(OCC(=O)N[C@@H](Cc2ccccc2)C(=O)O)ccc2c1oc(=O)c1ccccc12 do in these assays?
EBNA-1 inh: -5.8; HCV core dimer: -0.9; PP1 inh: 15.2*; HCV NS3 hel inh: -8.2; ZTA counter: -0.7

What do the screens show for `COc1ccc(C(=O)N/N=C/c2ccc(OC)c(COc3ccc(F)cc3)c2)cc1`?
EBNA-1 inh: -2.4; HCV core dimer: 10.2; PP1 inh: -0.8; HCV NS3 hel inh: -9.5; ZTA counter: -5.9

What do the screens show for `Cc1ccc(CSc2cc(C)[nH]c(=O)n2)cc1`?
EBNA-1 inh: 3.9; HCV core dimer: 53.2*; PP1 inh: -1.9; HCV NS3 hel inh: 24.2; ZTA counter: -4.9

Results for COCCCN=C1NN=C(c2cc(C)n(Cc3ccccc3Cl)c2C)CS1 ?
EBNA-1 inh: 8.1; HCV core dimer: 11.5; PP1 inh: 15.4*; HCV NS3 hel inh: -15.8; ZTA counter: -4.3

Results for O=C1N[C@@H](Cc2ccccc2)C(=O)N2[C@H]1C[C@]1(Br)c3ccccc3N(S(=O)(=O)c3ccc(F)cc3)[C@H]21 ?
EBNA-1 inh: 20.7; HCV core dimer: 12.2; PP1 inh: 2.2; ZTA counter: 15.7

What do the screens show for `O=C(NCc1nc2ccccc2[nH]1)C1=C[C@H](c2coc3ccccc3c2=O)C[C@H](OCCCCO)O1`?
EBNA-1 inh: -5.2; HCV core dimer: -9.8; PP1 inh: 5.2; ZTA counter: 0.0

Results for O=C(O)C1CCCCN1C(=O)c1cc2c(s1)CCCCC2 (stereo not given) ?
PP1 inh: -6.3; ZTA counter: -2.0

Results for CCc1ccccc1NC(=O)COc1ccc2c(=O)c(Oc3cc(C)ccc3C)coc2c1 ?
EBNA-1 inh: 0.9; HCV core dimer: 12.1; PP1 inh: -0.7; HCV NS3 hel inh: 1.5; ZTA counter: 0.6

What do the screens show for `CC(=O)Nc1ccc(S(=O)(=O)N2CCN(C(=O)c3ncoc3-c3ccc(C)cc3)CC2)cc1`?
EBNA-1 inh: -8.5; HCV core dimer: -22.0; PP1 inh: 3.7; HCV NS3 hel inh: 14.1; ZTA counter: -2.8

How did CN1CCN(c2ccc(Cl)cc2NC(=O)/C=C/c2ccc(F)cc2)CC1 do in these assays?
EBNA-1 inh: -8.8; HCV core dimer: -7.1; PP1 inh: 5.1; HCV NS3 hel inh: -58.8; ZTA counter: -8.8

Results for Cn1nnnc1Sc1ncnc2scc(-c3ccccc3C(F)(F)F)c12 ?
PP1 inh: -0.9; ZTA counter: -0.5
